Series [1] has as its target T1, Nuclear receptor subfamily 1 group I member 2 (Homo sapiens, UniProt O75469).
T1 sequence (O75469 whole entry): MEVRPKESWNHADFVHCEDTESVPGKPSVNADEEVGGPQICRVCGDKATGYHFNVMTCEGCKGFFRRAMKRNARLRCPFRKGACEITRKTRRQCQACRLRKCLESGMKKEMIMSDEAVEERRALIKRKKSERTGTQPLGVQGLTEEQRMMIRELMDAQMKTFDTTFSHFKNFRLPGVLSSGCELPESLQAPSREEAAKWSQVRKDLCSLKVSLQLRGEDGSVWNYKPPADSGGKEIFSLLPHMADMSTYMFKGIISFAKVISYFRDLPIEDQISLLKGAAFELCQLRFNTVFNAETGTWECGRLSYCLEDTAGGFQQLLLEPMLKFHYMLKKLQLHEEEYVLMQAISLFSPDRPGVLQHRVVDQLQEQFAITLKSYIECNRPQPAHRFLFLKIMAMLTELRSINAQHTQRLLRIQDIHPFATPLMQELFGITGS
The experiment in a line: Transactivation of human PXR expressed in HepG2 cells at 2 uM after 24 hrs by luciferase reporter gene assay relative to rifampin. The class given is cell-based. As to conditions: hepg2, 24 h. In short, it runs like this:
(§1)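 HepG2 cells transfected with a CYP3A4-promoter luciferase reporter and human PXR cDNA. Compound added from DMSO stocks to final 2 and 10 μM in buffer and incubated 24 h. Luciferase activity read by chemiluminescence and reported as percent of the rifampin (10 μM) positive control.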
(In a reporter assay the amount or activity of a reporter protein is the signal.)

Series [2] addresses T2, Mitogen-activated protein kinase 12 (Homo sapiens, UniProt P53778).
T2 sequence (P53778 whole entry): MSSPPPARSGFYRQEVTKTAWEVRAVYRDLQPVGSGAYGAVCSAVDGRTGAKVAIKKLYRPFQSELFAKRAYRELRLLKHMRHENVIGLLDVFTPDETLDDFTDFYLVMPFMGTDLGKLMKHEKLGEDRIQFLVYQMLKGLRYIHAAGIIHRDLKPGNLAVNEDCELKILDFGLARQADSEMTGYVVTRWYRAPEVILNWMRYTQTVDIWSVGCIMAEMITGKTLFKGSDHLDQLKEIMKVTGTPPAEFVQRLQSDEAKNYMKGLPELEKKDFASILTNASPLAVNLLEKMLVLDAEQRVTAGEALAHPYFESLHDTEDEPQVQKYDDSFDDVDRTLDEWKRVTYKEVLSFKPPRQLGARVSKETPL
The experiment in a line: Inhibition of p38-gamma.

Series [3] is described as follows: in vitro. Particulars: human, Caco-2.
The subject of series [4] is Rattus norvegicus. Kind of series: Inhibition of MAPKAP2 phosphorylation in porcine type 2 collagen-induced arthritis Lewis rat ankles at 0.01 to 1 mg/kg, po by Western blotting. Type of series: functional. Particulars: dose mg/kg 0.01-1. The essentials:
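Oral dosing once daily for 7 days in collagen-induced arthritic Lewis rats, vehicle 15% HPBCD, 1% HPMC, 1% Pluronic F68, pH 2.2. Ankles (n = 2/group) frozen at sacrifice, pulverized and lysed; 15 μg protein per lane for Western blot with phospho-MK2 antibody. Signal normalized to Akt and expressed as percent of vehicle-treated arthritic control.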

Series [5] deals with T3, Mitogen-activated protein kinase 13 (Homo sapiens, UniProt O15264).
T3 sequence (O15264 whole entry): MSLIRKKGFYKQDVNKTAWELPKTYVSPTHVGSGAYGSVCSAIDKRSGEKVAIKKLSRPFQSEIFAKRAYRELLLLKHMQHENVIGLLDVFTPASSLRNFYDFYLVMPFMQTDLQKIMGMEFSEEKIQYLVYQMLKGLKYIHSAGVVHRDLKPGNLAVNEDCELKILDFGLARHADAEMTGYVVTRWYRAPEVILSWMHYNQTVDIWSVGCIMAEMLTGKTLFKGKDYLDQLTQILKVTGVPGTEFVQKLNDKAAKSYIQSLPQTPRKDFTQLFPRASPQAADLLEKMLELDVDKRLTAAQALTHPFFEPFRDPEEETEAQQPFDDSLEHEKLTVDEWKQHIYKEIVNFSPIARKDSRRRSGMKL
Kind of series: Inhibition of p38delta.

A short description of series [6]: AUC (0 to 24 hrs) in porcine type 2 collagen-induced arthritis Lewis rat model at 0.01 to 1 mg/kg, po. Type of series: ADME, organism-based. More on the design: dose 0.01-1 mg/kg, route oral. As to conditions: in vivo.
The target of series [7] is T1, Nuclear receptor subfamily 1 group I member 2. The experiment in a line: Transactivation of human PXR expressed in HepG2 cells at 10 uM after 24 hrs by luciferase reporter gene assay relative to rifampin. Particulars: hepg2, 24 h. The class given is cell-based. In short, it runs like this: as §1

`Cc1ccc(C(=O)NC2CC2)cc1-c1cc2cnn(-c3c(F)cccc3F)c2n(C)c1=O`: the Activity in series [1] was determined as 5%; in series [7], 13%. Further, the Ki (usually a dissociation constant, usually derived from enzyme kinetics or from competition with a known ligand) was 3500 nM in series [2] and 2100 nM in series [5]. The Papp A→B – broadly, how fast a substance crosses the layer from the apical side – in series [3] was 27 ×10⁻⁶ cm/s. Besides, the 50% effective dose (ED50) (usually the dose at which the effect has come halfway, by size or by number of responders) in series [4] was at most 0.01 mg/kg. In series [6], the AUC(0-t) (as a rule, the area under the concentration-time curve up to a stated or last time point) amounted to 0.18 µM·h.

The values are drawn from ChEMBL document CHEMBL1156338 (J Med Chem, 2010).
